Screening results (PubChem BioAssay)
SR-BI uptake up: SR-BI HDL lipid transfer activation; CHO ldlA[mSR-BI] cells, DiI-HDL uptake fluorescence, 3 h; 100 = double the neutral-control signal; activation, % at 12.5 µM; 320,000 tested, 0.096% active; AID 504775;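 active means mean replicate activation of at least 60% and every replicate at or above 60%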;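 further: 0% = median plate neutral-control signal and 100% = twice that signal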
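System: LDL receptor-deficient CHO ldlA cells overexpressing murine SR-BI | Timing: 3 h uptake period with compound, 37 °C | Medium: HEPES-buffered (25 mM, pH 7.4) F12 plus 0.5% BSA | Dosing: Single-point compound dose | Signal: Bottom-read fluorescence, 550/595 nm | Read-out: Retained DiI signal reflecting DiI-HDL uptake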
DNA FID counter: fluorescent intercalator displacement, NS3 helicase counter-screen. DNA fluorescent intercalator displacement, fluorescence. inhibition, % at 7.9 µM. 290,000 tested, 0.17% active; in the data active means inhibition above about 37%;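 further: 0% = vehicle and 100% = reference compound; higher means more ethidium bromide displaced from hairpin DNA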
SR-BI DiI inh: inhibitors of mouse SR-BI mediated HDL lipid uptake; inhibition, % at 12.5 µM; ldlA[mSR-BI] CHO cells, DiI-HDL uptake fluorescence, 3 h; Q61009; 320,000 tested, 0.96% active; AID 488896;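 active means mean replicate inhibition of at least 70% and a set share of replicates each scoring 70 or more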;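 further: 0% = median of neutral control wells and 100% = median of positive control wells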
ANO1 activ: activators or potentiators of mouse TMEM16A chloride channel; HEK293 TMEM16A/YFP-H148Q/I152L, iodide quench fluorescence; hits give low values; B-score at 10 µM; 340,000 tested, 0.3% active;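 active means fluorescence-ratio B-score plate-corrected deviation score at least 3 library SD below zero, with starting fluorescence score within 5 deviations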;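 further: channel opened by trigger with iodide after compound preincubation; score built on the fluorescence ratio of max minus min over baseline; more negative score means more quench and so TMEM16A activation or potentiation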
Target sequence (Q8BHY3 whole entry, looked up): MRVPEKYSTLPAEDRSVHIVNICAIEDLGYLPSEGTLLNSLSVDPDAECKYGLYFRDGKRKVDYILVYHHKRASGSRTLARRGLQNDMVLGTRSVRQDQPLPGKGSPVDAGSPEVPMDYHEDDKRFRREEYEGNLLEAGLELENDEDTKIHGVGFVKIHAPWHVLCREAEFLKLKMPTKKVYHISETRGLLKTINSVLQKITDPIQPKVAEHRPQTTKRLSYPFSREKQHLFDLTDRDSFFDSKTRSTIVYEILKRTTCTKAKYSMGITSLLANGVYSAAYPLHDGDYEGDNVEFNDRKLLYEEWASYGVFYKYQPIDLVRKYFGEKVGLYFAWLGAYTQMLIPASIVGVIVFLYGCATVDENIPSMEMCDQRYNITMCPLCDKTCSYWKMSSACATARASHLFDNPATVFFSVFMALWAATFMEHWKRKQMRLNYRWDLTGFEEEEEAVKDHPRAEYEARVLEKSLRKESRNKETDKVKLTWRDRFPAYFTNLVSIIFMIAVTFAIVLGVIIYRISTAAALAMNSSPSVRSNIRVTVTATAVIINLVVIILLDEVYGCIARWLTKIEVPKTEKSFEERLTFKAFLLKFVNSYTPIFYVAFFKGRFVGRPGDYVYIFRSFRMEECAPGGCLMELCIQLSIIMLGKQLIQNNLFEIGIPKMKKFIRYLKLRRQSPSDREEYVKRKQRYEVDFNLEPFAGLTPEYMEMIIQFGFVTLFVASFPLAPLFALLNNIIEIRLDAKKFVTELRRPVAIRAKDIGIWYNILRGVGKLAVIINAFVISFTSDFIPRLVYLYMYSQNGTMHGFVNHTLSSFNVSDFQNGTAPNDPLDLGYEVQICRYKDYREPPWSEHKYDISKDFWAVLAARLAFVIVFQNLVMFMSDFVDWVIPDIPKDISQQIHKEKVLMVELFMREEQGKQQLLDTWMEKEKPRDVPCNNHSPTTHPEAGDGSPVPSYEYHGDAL
Kir21 inh: blocks the mouse Kir2.1 inward-rectifier potassium channel. P35561. HEK293-Kir2.1, FluxOR thallium flux fluorescence; hits give low values. B-score at 10 µM. 310,000 tested, 0.85% active;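 active means fluorescence ratio B-score at or below minus 3 SD of library scores, with starting-brightness B-score within 2 SD, cut at about -4.2 in these data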;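 further: channel flux triggered by added potassium and thallium sulfate stimulus; B-score of peak minus minimum fluorescence over baseline after thallium stimulus; more negative B-score means stronger Kir2.1 block with less thallium influx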
TMEM16A inh: inhibitors of mouse TMEM16A calcium-activated chloride channel; HEK293 TMEM16A/YFP iodide influx fluorescence, ionomycin; normalized B-score (activity score, 25-100; higher = stronger inhibition) at 10 µM; 310,000 tested, 1.2% active; AID 588511;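 active means ratio plate-corrected score three or more library SD toward inhibition, starting fluorescence score within five deviations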;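 further: score derived from kinetic fluorescence span divided by baseline fluorescence per well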
* hit, by the source's call; i = inactive; nt = no result shown. Sampled rows, rich in hits. Any-hit rate of the full collection: about 3%.

SMILES	SR-BI uptake up	DNA FID counter	SR-BI DiI inh	ANO1 activ	Kir21 inh	TMEM16A inh
O=C(Cc1nnc(NC(=O)c2ccccc2)s1)N/N=C/c1cccc(O)c1	-46	-23	46	i	0.06	i
O=C(Nc1ccc(OCC(F)(F)C(F)F)c(C(F)(F)F)c1)c1ccc(Cl)cc1	-46	8	46	i	2.1	100*
O=C(Nc1ccnn1C1CCN(Cc2ccn[nH]2)CC1)c1ccccc1	2	-2	-2	i	1.7	i
COc1cc(OC)cc(-c2sc3ccc(OC)cc3c2C#CCCO)c1	-76	nt	76*	i	nt	nt
CC(C)C[C@H]1CN=C(Nc2ccccc2)N1CCCC1CCCC1	-8	9	8	i	-4.6*	i
CCN1CCc2c(sc(NC(=O)Nc3ccc(Cl)c(Cl)c3)c2C(N)=O)C1	-5	8	5	i	nt	i
Cc1c(Cc2ccccc2)c(=O)[nH]c(=O)n1C	4	nt	-4	i	nt	nt
CCOC(=O)Sc1nc2ncncc2[nH]1	-29	nt	28	i	nt	nt
CNc1c(NS(=O)(=O)c2ccc(Br)cc2)c(=O)oc2ccccc12	nt	-8	nt	i	-0.81	i
COc1ccccc1-c1cc(C(=O)N2CCc3ccccc3C2)c2ccccc2n1	nt	-22	nt	nt	0.01	100*
COc1ccc(CCNC(=O)C(NS(=O)(=O)c2cccc3nsnc23)C(C)C)cc1OC (configuration not stated)	-30	-14	30	i	1	i
COc1cc(CCC(=O)OCC(=O)NCc2ccc(Cl)cc2)cc(OC)c1OC	-8	-24	8	i	-4.4*	i
O=C(c1ccc(CS(=O)(=O)c2ccc(Br)cc2)o1)N1CCN(c2ccccn2)CC1	-9	-29	9	-7.8*	-0.67	i
O=C(COC(=O)C1(c2cccc(F)c2)CCCC1)NCc1ccc2c(c1)OCO2	13	-25	-13	i	-4.2*	i
Cc1cc(N2CCN(C)CC2)nc2ccc(NC(=S)N3CCN(c4ccc(Cl)cc4)CC3)cc12	nt	46*	nt	i	0.83	i
O=C(NCCOc1nc(N2CCOCC2)nc(N2CCOCC2)n1)Nc1ccc(Cl)cc1	-26	-2	26	-15*	0	i
CC(C)(C)n1cnc2cc(NCc3ccc(Br)cc3)ccc21	-13	-4	13	-9*	0.08	i
Cc1ccccc1CNC(=O)c1ccc2nc(N3CCOCC3)sc2c1	-28	-46	28	i	-0.38	i
Cc1cnc(C(=O)OCC(=O)N2CCC(C)CC2)cn1	36	nt	-36	i	nt	nt
COC(=O)C1=C(C)N(Cc2ccccc2)C(=NCc2ccccc2)N[C@H]1c1cccc(F)c1	12	30	-12	i	-8.8*	i
c1ccc(CNc2nc(N3CCN(Cc4ccccc4)CC3)nc3ccccc23)cc1	nt	19	nt	i	-0.12	i
CCOC(=O)C1CCCN(C(=O)C(CCSC)NC(=O)COc2ccccc2)C1 (configuration not stated)	13	nt	-13	i	nt	nt
COCCN1C(=O)N[C@@H](c2ccccc2)[C@H](C(=O)OC)[C@H]1C	0	nt	0	i	-2.3	i
CC(CCc1ccccc1)NC(=O)C1CCCN(C(=O)c2cc3sccc3n2C)C1 (configuration not stated)	-80	-35	80*	i	0.35	i
COc1ccc(CNCCC(c2ccc(OC)cc2)c2ccccc2OC)cc1 (configuration not stated)	-5	6	5	i	-11*	i
SMILES	SR-BI uptake up	DNA FID counter	SR-BI DiI inh	ANO1 activ	Kir21 inh	TMEM16A inh
CC(=O)OCC(=O)Nc1ccc([N+](=O)[O-])cc1Cl	3	2	-3	i	-0.08	i
CCN1/C(=C/c2ccc3ccccc3[n+]2CC)C=Cc2ccccc21	-87	14	87*	i	-13*	i
Cc1cccc(S(=O)(=O)N2CCCc3ccccc32)c1	-2	-22	2	i	-6.4*	i
CCN1CCCC1CNCc1cccc(OC)c1OCc1ccc(F)cc1 (configuration not stated)	-11	27	11	i	-1.2	i
CC1CCCN(CCCNC(=O)C2CCN(S(=O)(=O)N3CCC4(CC3)OCCO4)CC2)C1 (configuration not stated)	24	13	-24	i	0.78	i
O=C(NC1CCN(Cc2ccccc2)CC1)c1cccc(S(=O)(=O)Nc2cc(C(F)(F)F)ccc2Cl)c1	25	18	-25	i	-0.14	25*
c1csc(COc2ccccc2CNC2CCCCC2)c1	29	9	-29	i	-4.2*	i
Cc1ccc2c(c1)c1c3n2CC(=C2C(=O)OC(C)(C)OC2=O)NC3CCC1 (configuration not stated)	-78	-6	78*	i	0.02	i
CC1=C(C(=O)OCCc2ccccc2)C(c2ccsc2)NC(=O)N1C (configuration not stated)	5	-26	-5	i	-5.6*	i
C#CCOCCOCCOCCNc1nc(N2CCN(C(=O)CCCCCCCCCCNC(=O)[C@@H](CCSC)n3cc(CCO)nn3)CC2)nc(N2CCN(C(=O)CCCCCCCCCCNC(=O)[C@H](CO)n3cc(CCCCCN)nn3)CC2)n1	21	nt	-21	i	nt	i
O=C(CC1S/C(=N/N=C/c2cccs2)NC1=O)Nc1ccccc1F (configuration not stated)	-80	3	80*	i	1.9	i
Cc1cc(/C=N/NC(=O)c2cccc(F)c2)c(C)n1-c1ccccc1	-73	-2	73*	i	-1.2	i
O=C(N[C@@H](Cc1ccccc1)C(=O)OCc1ccccc1)c1nc[nH]c1C(=O)N1CCNCC1	1	nt	-1	i	nt	nt
CCC(CO)Oc1cc(NC(=O)c2ccc(C)cc2)c2ncn(C(C)C)c2c1 (configuration not stated)	-39	nt	39	i	nt	nt
CCCSc1nnc(N2C(=O)C(O)=C(C(=O)c3ccco3)C2c2ccccc2F)s1 (configuration not stated)	19	-36	-19	-4.8*	1.2	i
COc1ccc(Nc2nc3ccccc3nc2NS(=O)(=O)c2cccs2)c(OC)c1	nt	-6	nt	i	0.11	i
COc1ccc(OC)c2cc3ccccc3cc12	-11	nt	11	-8.3*	nt	nt
O=C(Nc1ccc(Oc2cccnc2)cc1)c1ccc([N+](=O)[O-])cc1	3	-8	-3	i	-1	i
C=CCOC1COC2C(OCC=C)COC12 (configuration not stated)	14	nt	-14	i	nt	nt
Cc1ccc(CNC(=O)c2ccccc2NS(C)(=O)=O)cc1	30	0	-30	i	0.71	i
